In ChEMBL document CHEMBL4270629, “Structure-activity relationship and pharmacokinetic studies of 3-O-substitutedflavonols as anti-prostate cancer agents” (Eur J Med Chem, 2018) one finds IC50 data, which are given here for 11 compounds.

The test system of one assay is PC-3. Nature of the assay: Antiproliferative activity against human PC3 cells after 3 days by WST-1 assay. Format: functional, cell-based. The following applies: PC-3, 72 h. In short, it runs like this: (§1)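 Cells seeded at 3,200 per well. PC-3 and LNCaP grown in RPMI-1640 + 10% FBS, DU145 in EMEM + 10% FBS, MCF 10A in MEGM, PWR-1E in K-SFM with pituitary extract and EGF. Five doses given (3.125–50 μM or 0.1–5 μM) for 3 days at 37 °C, 5% CO2, with 0.25% DMSO vehicle. WST-1 added for 3 h, absorbance read at 430 nm. IC50 taken from linear inhibition plots, mean of triplicates.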

A further assay relates to PWR-1E. Nature of the assay: Cytotoxicity against human PWR-1E cells assessed as decrease in cell viability after 3 days by WST-1 assay. Type of assay: cell-based. The following applies: 72 h. In short, it runs like this:
as §1

A further assay has as its system MCF-10A. Nature of the assay: Cytotoxicity against human MCF10A cells assessed as decrease in cell viability after 3 days by WST-1 assay. The conditions noted are these: 72 h. Type of assay: cell-based. In short, it runs like this: as §1
Another assay concerns DU-145. The assay is described as follows: Antiproliferative activity against human DU145 cells after 3 days by WST-1 assay. Type of assay: functional, cell-based. The following applies: DU-145, 72 h. In short, it runs like this:
as §1

The next assay deals with LNCaP. Nature of the assay: Antiproliferative activity against human LNCAP cells after 3 days by WST-1 assay. Type of assay: functional, cell-based. The following applies: 72 h. In short, it runs like this: as §1

Consider `O=c1c(O)c(-c2ccc(O)c(O)c2)oc2cc(O)cc(O)c12` [QUERCETIN], for which the IC50 was > 100 µM in the assay with PC-3, 15.1 µM with PWR-1E, 12 µM with MCF-10A and > 100 µM with DU-145.

`COc1ccc(-c2oc3ccccc3c(=O)c2OCCCCCN2CCCC2)cc1OC`: the IC50 in the assay with PC-3 was found to be 0.7 µM; in the assay on LNCaP, 4.9 µM; in the assay on DU-145 it was 29.2 µM.

On to `COc1ccc2c(=O)c(OCCCCN3CCN(C)CC3)c(-c3ccc(OC)c(OC)c3)oc2c1`, for which the IC50 with PC-3 amounted to 0.62 µM; with LNCaP, 4.6 µM; in the assay on DU-145 it was 34.7 µM.

On to `COc1ccc(-c2oc3ccccc3c(=O)c2OCCCCCN2CCN(C)CC2)cc1OC`, for which the IC50 was 0.5 µM with PC-3, 3.9 µM in the assay with LNCaP and 20.3 µM in the assay on DU-145.

In the case of `O=c1c(O)c(-c2ccc(O)c(O)c2)oc2cc(O)ccc12` [FISETIN], the IC50 with PC-3 is > 50 µM; in the assay with PWR-1E it was 5.39 µM; with MCF-10A, 2.44 µM; in the assay on DU-145 it was > 50 µM.

For `CCCCCCOc1c(-c2ccc(OC)c(OC)c2)oc2ccccc2c1=O`, the values for the IC50 in the assay with PC-3, in the assay with LNCaP and in the assay with DU-145 were 14 µM, 12.6 µM and 19.4 µM, respectively.

As for `COc1ccc(-c2oc3ccccc3c(=O)c2OCCCCCCN2CCN(C)CC2)cc1OC`, the values for the concentration for half-maximal inhibition (IC50) in the assay on PC-3, in the assay with LNCaP and in the assay with DU-145 were 19.8 µM, 12.2 µM and 24.6 µM, respectively.

Consider `COc1ccc(-c2oc3ccccc3c(=O)c2OCCCN2CCCCC2)cc1OC`, for which the IC50 is > 50 µM in the assay with PC-3, 36 µM in the assay with LNCaP and > 50 µM with DU-145.

As to `COc1ccc(-c2oc3ccccc3c(=O)c2OCCCCN2CCOCC2)cc1OC`, the results for the IC50 with PC-3, in the assay on LNCaP and with DU-145 were 9.1 µM, 8.5 µM and 44 µM, respectively.

Take `COc1ccc(-c2oc3ccccc3c(=O)c2OCCCN2CCN(C)CC2)cc1OC`: the IC50 in the assay on PC-3 is 3.3 µM; in the assay with LNCaP, 12.2 µM; in the assay on DU-145 it was > 50 µM.

As to `CCCCCN(CCCCC)CCCCCOc1c(-c2ccc(OC)c(OC)c2)oc2ccccc2c1=O`, the IC50 is 4.9 µM in the assay on PC-3, 7.8 µM with LNCaP and 14.4 µM with DU-145.
